“And” between values parts separate entries of the source, which are not always exact repeats. Equal entries are not always repeated.
Experiments:
[1] = target: T1, Growth factor receptor-bound protein 2 (Homo sapiens, UniProt P62993); test: In vitro binding affinity for growth factor receptor bound protein 2 SH2 domain from human breast cancer cells; assay type: cell-based, Cancer cell lines
Procedure, shortened: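 SPR: Grb2 SH2 protein (b-Grb2) amine-coupled to CM5 dextran chip at 2500-5000 RU. Ligands 1.25-1500 nM in PBS pH 7.4 running buffer, injected at 25 °C in increasing order, in duplicate, 1 min association, 3 min dissociation, no regeneration. Double-referenced against a blank surface and buffer injections. KD from global fit (1:1 or heterogeneity model) of at least four independent data sets.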

[2] = target: T1, Growth factor receptor-bound protein 2; test: In vitro dissociation rate constant for growth factor receptor bound protein 2 SH2 domain from human breast cancer cells; details: cancer cell lines
[3] = target: T1, Growth factor receptor-bound protein 2; test: In vitro relative association value for growth factor receptor bound protein 2 SH2 domain from human breast cancer cells; assay type: cell-based; details: Cancer cell lines

Compound	Kd [1]	koff [2] [s⁻¹]	Ka [3]
C[C@@]1(Cc2ccc(P(=O)(O)O)cc2)NC(=O)CC(c2ccc(CP(=O)(O)O)cc2)/C=C/C[C@@H](Cc2cccc3ccccc23)CNC(=O)[C@H](CC(N)=O)NC1=O (stereo in doubt; 10)	2.28 nM and 4.3 nM	–	–
C[C@@]1(Cc2ccc(P(=O)(O)O)cc2)NC(=O)CC(c2ccc(CP(=O)(O)O)cc2)/C=C/C[C@@H](Cc2cccc3ccccc23)CNC(=O)[C@H](CC(N)=O)NC1=O (stereo in doubt; 10A) [listing 1 of 2 here]	0.097 nM	0.00063	–
C[C@@]1(Cc2ccc(P(=O)(O)O)cc2)NC(=O)CC(c2ccc(CP(=O)(O)O)cc2)/C=C/C[C@@H](Cc2cccc3ccccc23)CNC(=O)[C@H](CC(N)=O)NC1=O (stereo in doubt; 10A) [listing 2 of 2 here]	–	–	6.5e+06 1/M·1/S

Continued, values first:

Kd [1]	koff [2] [s⁻¹]	Ka [3]	Compound
72 nM	0.018	–	C[C@@]1(Cc2ccc(P(=O)(O)O)cc2)NC(=O)CC(c2ccc(CP(=O)(O)O)cc2)/C=C/C[C@@H](Cc2cccc3ccccc23)CNC(=O)[C@H](CC(N)=O)NC1=O (stereo in doubt; 10B) [listing 1 of 2 here]
–	–	230000 1/M·1/S	C[C@@]1(Cc2ccc(P(=O)(O)O)cc2)NC(=O)CC(c2ccc(CP(=O)(O)O)cc2)/C=C/C[C@@H](Cc2cccc3ccccc23)CNC(=O)[C@H](CC(N)=O)NC1=O (stereo in doubt; 10B) [listing 2 of 2 here]

From ChEMBL document CHEMBL1142651, “Design and synthesis of conformationally constrained Grb2 SH2 domain binding peptides employing alpha-methylphenylalanyl based phosphotyrosyl mimetics” (J Med Chem, 2005)
